According to ChEMBL document CHEMBL4007469, “Design and synthesis of dalbergin analogues and evaluation of anti-osteoporotic activity” (Bioorg Med Chem Lett, 2017):
Calls of active or inactive are those of the source. The calls are words filed in the database; no cut-off is given here.

How the values were obtained:
[1] = test system: Mus musculus; assay: Osteogenic activity in Balb/c mouse drill-hole fracture model assessed as trabecular number at 1 mg/kg, po qd via gavage for 21 days by micro-CT method (reference value: 2.194 +/- 0.265 /millimeter)
[2] = test system: Mus musculus; assay: Anti-osteoporotic activity in ovariectomized postmenopausal Balb/c mouse model assessed as improvement in micro-artchitectural parameter in tibia by measuring trabecular separation at 1 mg/kg, po qd via gavage for 6 weeks by micro CT-scan analysis (reference value: 0.387 +/- 0.038 millimeter); format: functional
Summary of the method: (§1)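 Female Balb/c mice, 8 weeks old, ovariectomized, 6 weeks osteopenia development, then 1.0 mg/kg/day or gum acacia vehicle by oral gavage once daily for 6 weeks (sham, OVx and treated groups). Bones collected after sacrifice for micro-CT of trabecular microarchitecture (BV/TV, Tb.N, Tb.Th, Tb.Sp, SMI) and biomechanical testing of femur and vertebrae (energy, stiffness); mean ± SE versus OVx.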

[3] = test system: Mus musculus; assay: In vivo induction of osteogenesis in Balb/c mouse assessed as increase in OCN mRNA level in calvaria at 1 mg/kg/day, sc over calvarial surface for 5 consecutive days by RT-PCR method relative to control; format: functional
Summary of the method: (§2)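 Three-week-old Balb/c mice (3 per group) injected subcutaneously over the calvarial surface daily for 5 consecutive days at 0.1, 0.5, 1 and 5 mg/kg/day. Calvaria fixed in 4% formaldehyde, paraffin-embedded, H&E-stained; tetracycline and calcein (20 mg/kg each, ip) given for MAR/BFR histomorphometry; calvarial mRNA by RT-PCR. Mean ± SE, three independent experiments, versus untreated.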

[4] = test system: Mus musculus; assay: Anti-osteoporotic activity in ovariectomized postmenopausal Balb/c mouse model assessed as improvement in micro-artchitectural parameter in vertebrae by measuring trabecular thickness at 1 mg/kg, po qd via gavage for 6 weeks by micro CT-scan analysis (reference value: 0.047 +/- 0.001 millimeter); format: functional
Summary of the method: as §1

[5] = test system: Mus musculus; assay: In vivo induction of osteogenesis in Balb/c mouse assessed as increase in ALP mRNA level in calvaria at 1 mg/kg/day, sc over calvarial surface for 5 consecutive days by RT-PCR method relative to control; format: functional
Summary of the method: as §2

[6] = test system: Mus musculus; assay: In vivo induction of osteogenesis in Balb/c mouse assessed as increase in bone formation rate in calvaria at 0.1 to 1 mg/kg/day, sc over calvarial surface for 5 consecutive days by fluorochromes tetracycline and calcein labeling based histomorphometric analysis; format: functional, organism-based
Summary of the method: as §2

[7] = test system: Mus musculus; assay: Decrease in osteocalcin level in serum of ovariectomized postmenopausal Balb/c mouse model at 1 mg/kg, po qd via gavage for 6 weeks by ELISA; format: functional, organism-based
Summary of the method: (§3)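 Eight-week-old female Balb/c mice, ovariectomized and left 6 weeks for osteopenia to develop; groups sham+vehicle, OVx+vehicle, OVx+1.0 mg/kg/day, dosed once daily by oral gavage for 6 weeks in gum acacia/distilled water vehicle. Mice kept at 21°C, 12 h light/dark, chow and water ad libitum. Femoral bone mRNA or serum measured after sacrifice; mean ± SE versus OVx group.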

[8] = Induction of mineralization in mouse calvarial cells assessed as increase in COL1 mRNA expression at 1 pM after 24 hrs by qRT-PCR method relative to control; format: functional, Calvarial cell
Summary of the method: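 Mouse calvarial osteoblasts exposed to 1 pM for 24 h; BMP2, RunX2 and COL1 mRNA by quantitative PCR with GAPDH as internal control. Mean ± SE of three independent experiments versus untreated cells.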

[9] = test system: Mus musculus; assay: Anti-osteoporotic activity in ovariectomized postmenopausal Balb/c mouse model assessed as increase in BMP2 gene expression in femur bone at 1 mg/kg, po qd via gavage for 6 weeks by RT-PCR method; format: functional, organism-based
Summary of the method: as §3

[10] = test system: Mus musculus; assay: Estrogenic effect in uterine of ovariectomized postmenopausal Balb/c mouse model assessed as uterine weight at 1 mg/kg, po qd via gavage for 6 weeks (reference value: 0.025 +/- 0.02 mg); format: ADME, organism-based; settings: in vivo, 1008 h
[11] = test system: Mus musculus; assay: Anti-osteoporotic activity in ovariectomized postmenopausal Balb/c mouse model assessed as bone formation rate at 1 mg/kg, po qd via gavage for 6 weeks by fluorochromes tetracycline and calcein labeling based histomorphometric analysis (reference value: 0.098 +/- 0.01 um3.um2/day); format: functional
[12] = test system: Mus musculus; assay: Anti-osteoporotic activity in ovariectomized postmenopausal Balb/c mouse model assessed as increase in RunX2 gene expression in femur bone at 1 mg/kg, po qd via gavage for 6 weeks by RT-PCR method; format: functional, organism-based
Summary of the method: as §3

[13] = test system: Mus musculus; assay: Anti-osteoporotic activity in ovariectomized postmenopausal Balb/c mouse model assessed as improvement in micro-artchitectural parameter in tibia by measuring trabecular thickness at 1 mg/kg, po qd via gavage for 6 weeks by micro CT-scan analysis (reference value: 0.0475 +/- 0.0005 millimeter); format: functional
Summary of the method: as §1

[14] = test system: Mus musculus; assay: Osteogenic activity in Balb/c mouse drill-hole fracture model assessed as structure model index at 1 mg/kg, po qd via gavage for 21 days by micro-CT method (reference value: 2.585 +/- 0.387)
[15] = test system: Mus musculus; assay: Anti-osteoporotic activity in ovariectomized postmenopausal Balb/c mouse model assessed as improvement in micro-artchitectural parameter in vertebrae by measuring trabecular number at 1 mg/kg, po qd via gavage for 6 weeks by micro CT-scan analysis (reference value: 2.24 +/- 0.16 /millimeter); format: functional
Summary of the method: as §1

[16] = test system: Mus musculus; assay: Osteogenic activity in Balb/c mouse drill-hole fracture model assessed as increase in COL1 mRNA level at 1 mg/kg, po qd via gavage for 21 days by RT-PCR method relative to control
[17] = test system: Mus musculus; assay: Anti-osteoporotic activity in ovariectomized postmenopausal Balb/c mouse model assessed as increase in COL1 gene expression in femur bone at 1 mg/kg, po qd via gavage for 6 weeks by RT-PCR method; format: functional, organism-based
Summary of the method: as §3

[18] = test system: Mus musculus; assay: Anti-osteoporotic activity in ovariectomized postmenopausal Balb/c mouse model assessed as femur bone breaking strength by measuring energy at 1 mg/kg, po qd via gavage for 6 weeks by micro CT-scan analysis (reference value: 2.6 +/- 0.18 mJ); format: functional
Summary of the method: as §1

[19] = test system: Mus musculus; assay: Anti-osteoporotic activity in ovariectomized postmenopausal Balb/c mouse model assessed as improvement in micro-artchitectural parameter in tibia by measuring structural model index at 1 mg/kg, po qd via gavage for 6 weeks by micro CT-scan analysis (reference value: 2.32 +/- 0.08); format: functional
Summary of the method: as §1

[20] = test system: Mus musculus; assay: Anti-osteoporotic activity in ovariectomized postmenopausal Balb/c mouse model assessed as increase in OPG gene expression in femur bone at 1 mg/kg, po qd via gavage for 6 weeks by RT-PCR method; format: functional, organism-based
Summary of the method: as §3

[21] = test system: Mus musculus; assay: In vivo induction of osteogenesis in Balb/c mouse assessed as bone formation at 0.5 to 1 mg/kg/day, sc over calvarial surface for 5 consecutive days; format: functional, organism-based
Summary of the method: as §2

[22] = test system: Mus musculus; assay: Anti-osteoporotic activity in ovariectomized postmenopausal Balb/c mouse model assessed as induction of femur bone marrow cell mineralization at 1 mg/kg, po qd via gavage for 6 weeks measured on day 21 post dose by alizarin red-S staining based assay relative to control; format: functional
Summary of the method: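 Ovariectomized 8-week-old female Balb/c mice given 1.0 mg/kg/day orally by gavage for 6 weeks; bone marrow cells then cultured ex vivo. ALP activity read at 405 nm; mineralized nodules stained with Alizarin Red at day 21 of culture. Mean ± SE versus OVx group.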

COc1cc2oc(=O)cc(-c3ccccc3)c2cc1OCCCCCN1CCN(C)CC1
Activity [1]: 3.442 /millimeter | Activity [2]: 0.294 mm | fold change (FC) [3]: 4 | Activity [4]: 0.0522 mm | fold change (FC) [5]: 5 | Activity [6]: Active | Activity [7]: Active | fold change (FC) [8]: 6 | Activity [9]: Active | Activity [10]: 0.032 mg | Activity [11]: 0.163 um3.um2/day | Activity [12]: Active | Activity [13]: 0.052 mm | Activity_index [14]: 0.496 | Activity [15]: 4.63 /millimeter | fold change (FC) [16]: 6 | Activity [17]: Active | Activity [18]: 4.55 mJ | Activity_index [19]: 1.84 | Activity [20]: Active | Activity [21]: Active | Activity [22]: 50%
